Measurements taken from the RNAGym collection of RNA variant scans (doi:10.1126/science.aae0568).
Fewer inactive variants are shown than the library holds.

B1: tRNA (parent)
chain: GUUCCGUUGGCGUAAUGGUAACGCGUCUCCCUCCUAAGGAGAAGACUGCGGGUUCGAGUCCCGUACGGAACG

Variants of: B1
Experiment: yeast fitness relative to wild type (ratio to wild type); higher = fitter; tRNA-Arg(CCU), competitive growth, 37 C, YPD
Method in brief: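 Start and end populations of a pooled competition were compared by 100-nucleotide paired-end sequencing of gene amplicons. The Saccharomyces cerevisiae strains carried tRNA-Arg(CCU) gene variants at the native genomic locus, synthesised with a 3% per-site mutation rate at 69 sites, and competed in YPD at 37°C for 24 hours in six parallel replicates. Darwinian fitness relative to wild type was based on the change in genotype frequencies. Genotypes required ≥ 100 starting reads, and estimates < 0.5 were set to 0.5.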

| Variant | yeast fitness |
| --- | --- |
| G17C C22A U32C | 0.553 |
| G17C C31G A45C U54C C55A | ≤ 0.5 |
| U16G G51A | 0.783 |
| G17A C22U A45G C46U A69U | 0.603 |
| G17C C30G A57C C61G | 0.613 |
| G17A C34A C49U G52U | ≤ 0.5 |
| G17A A37C G58A | 0.551 |
| G17C G25C C30U A65C | ≤ 0.5 |
| U16G C29G G58A | 0.59 |
| U16G G51C A65C | 0.635 |
| G17A G18A A42C C55U | 0.508 |
| G17A A45G A65U | 0.559 |
| G17C C46G | 0.747 |
| G17A C24A C49U | ≤ 0.5 |
| G17C A42G A70G | ≤ 0.5 |
| G17A A21G C49U C60A G63A | 0.529 |
| G17A C60G C61G | ≤ 0.5 |
| G17C C27U C34U A42U | ≤ 0.5 |
| G17A C31U | 0.74 |
| G17A C33G A36G G63A | ≤ 0.5 |
| G17A A20G U53A | ≤ 0.5 |

| Variant | yeast fitness |
| --- | --- |
| U16G G63A | 0.937 |
| U16G G38A U54C A65U | ≤ 0.5 |
| G17A A20C G25A C66A G68C | ≤ 0.5 |
| G17A C29U | 0.832 |
| G17A C22U A37U U47A G68C | ≤ 0.5 |
| G17A A20G C30A | 0.628 |
| G17A G48C C62A | 0.549 |
| G17A G39C G56C | ≤ 0.5 |
| U16G G68A | 0.967 |
| G17C C30G C49U A57C C61G | ≤ 0.5 |
| G17C C22A C31G C55G G68A | 0.587 |
| G17C C27U G67C | ≤ 0.5 |
| U16G C31G G48C A57U | ≤ 0.5 |
| G17A U28G A42G G68U | ≤ 0.5 |
| G17C A42C | 0.618 |
| U16G U32G C46U C49U | ≤ 0.5 |
| G17A C30A A57U G58A | ≤ 0.5 |
| G17A A20G G41A | 0.593 |
| G17C C33U | 0.556 |
| G17C A36G C49U C66U A69C | 0.598 |
| G17A C34A A57U | ≤ 0.5 |

| Variant | yeast fitness |
| --- | --- |
| G17A A21G U26C C66A | ≤ 0.5 |
| G17C A40G G41A G56C | ≤ 0.5 |
| G17A A20G A36C A37C U53G A70C | ≤ 0.5 |
| G17C A37G A40C | 0.619 |
| G17C C29G A37C U64C | 0.771 |
| G17C C34A A42U A43C | ≤ 0.5 |
| G17C C22U C49G | ≤ 0.5 |
| U16G G18C U59A A65U C66A | ≤ 0.5 |
| G17C G25C U26A C29G A36U G39A C46U C55U | ≤ 0.5 |
| G17A U32A G67C | 0.6 |
| G17C C29G A65C | 0.629 |
| G17A A42U U59C | ≤ 0.5 |
| G17C G23C | 0.517 |
| U16G G67U | 0.774 |
| G17C C27U C61A | 0.537 |
| G17A A20G C34U C55G | ≤ 0.5 |
| U16G C46A G56C A70G | ≤ 0.5 |
| G17C A21G U26G | ≤ 0.5 |
| G17A A42C A70C | 0.688 |
| G17A C22U U28C U54G A57C | ≤ 0.5 |
| G17A A45U G52A A70U | 0.535 |

| Variant | yeast fitness |
| --- | --- |
| G17C A69C | 0.658 |
| G17C A69U | 0.624 |
| G17A C22U C27A C30G C66G | ≤ 0.5 |
| G17C G25C C66U | ≤ 0.5 |
| G17A C33U | 0.607 |
| G17A G25A | 0.886 |
| U16G C22G A37G A43G G68A | ≤ 0.5 |
| G17C C27G C29A | ≤ 0.5 |
| G17A C29G U59G C61G C62U | ≤ 0.5 |
| G17C C33U A43G | ≤ 0.5 |
| G17A C29G U47A G51A | ≤ 0.5 |
| U16G G18C A21U | 0.59 |
| U16G C46U U53C A69C | 0.711 |
| G17A A20G C27G A36C U47A G68A | ≤ 0.5 |
| G17A C46U | 0.878 |
| G17A C46G | 0.712 |
| G17A A20C G25A | 0.506 |
| G17C C33G G48U | ≤ 0.5 |
| G17C C66U | 0.705 |
| G17C C24A U47A | ≤ 0.5 |
